Test results reported in ChEMBL document CHEMBL1140586, “Design and synthesis of a functionally selective D3 agonist and its in vivo delivery via the intranasal route” (Bioorg Med Chem Lett, 2007).

Tests used:
[1] = biological target: D(2) dopamine receptor (Homo sapiens, UniProt P14416); assay: Agonist activity at human recombinant dopamine D2 receptor expressed in rat pituitary cells assessed as inhibition of forskolin-stimulated cAMP accumulation; type: functional, cell-based, Pituitary gland cell
Chain of D(2) dopamine receptor (P14416 whole entry): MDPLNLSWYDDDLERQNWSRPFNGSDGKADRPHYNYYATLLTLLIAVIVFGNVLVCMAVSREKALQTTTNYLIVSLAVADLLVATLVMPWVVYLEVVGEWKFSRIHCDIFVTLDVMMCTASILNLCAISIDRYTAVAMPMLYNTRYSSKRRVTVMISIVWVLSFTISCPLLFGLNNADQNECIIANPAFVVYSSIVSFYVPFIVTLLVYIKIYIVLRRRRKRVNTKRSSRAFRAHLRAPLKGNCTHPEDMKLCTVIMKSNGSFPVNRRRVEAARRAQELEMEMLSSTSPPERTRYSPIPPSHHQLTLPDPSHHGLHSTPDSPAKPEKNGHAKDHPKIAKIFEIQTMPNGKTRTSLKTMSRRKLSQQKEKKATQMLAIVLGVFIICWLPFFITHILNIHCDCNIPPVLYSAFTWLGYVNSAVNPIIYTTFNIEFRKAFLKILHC

[2] = biological target: D(3) dopamine receptor (Homo sapiens, UniProt P35462); assay: Agonist activity at human recombinant dopamine D3 receptor expressed in CHO cells assessed as inhibition of forskolin-stimulated cAMP accumulation; type: functional, cell-based
Chain of D(3) dopamine receptor (P35462 whole entry): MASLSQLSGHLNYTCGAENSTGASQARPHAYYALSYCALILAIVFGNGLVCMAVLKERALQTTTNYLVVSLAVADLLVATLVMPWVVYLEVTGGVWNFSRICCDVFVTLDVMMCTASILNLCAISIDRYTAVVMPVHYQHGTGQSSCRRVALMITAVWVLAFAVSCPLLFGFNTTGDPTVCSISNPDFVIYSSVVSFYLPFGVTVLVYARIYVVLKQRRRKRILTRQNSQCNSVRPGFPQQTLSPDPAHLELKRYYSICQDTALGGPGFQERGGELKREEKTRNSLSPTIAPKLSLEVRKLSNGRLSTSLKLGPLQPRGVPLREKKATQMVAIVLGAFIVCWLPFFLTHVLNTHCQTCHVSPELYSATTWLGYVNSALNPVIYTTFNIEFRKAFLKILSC

[3] = Stability in human hepatocytes; type: ADME, cell-based, Liver, Hepatocyte
Procedure, shortened: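 Rat, dog and human hepatocyte incubations; read-out was the disappearance half-life of parent compound, in minutes.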

[4] = Clearance in rat; type: ADME, organism-based; details: in vivo

COCCN1CCOC(c2cccc(O)c2)C1 (centres undefined)
EC50 [1]: > 10 µM
EC50 [2]: > 3000 nM

CCCN1CCOC(c2cc(O)cc(O)c2)C1 (centres undefined)
EC50 [2]: 37 nM

CCCN1CCOC(c2cccc(NS(C)(=O)=O)c2)C1 (centres undefined)
EC50 [1]: > 1 µM
EC50 [2]: > 1000 nM

CCCN1CCOC(c2cccc(CO)c2)C1 (centres undefined)
EC50 [2]: > 1000 nM

CCCN1CCOC(c2ccc(O)c(N)c2)C1 (centres undefined)
EC50 [2]: 40 nM

CCCN1CCO[C@H](c2ccc(F)c(O)c2)C1
EC50 [1]: > 10 µM
EC50 [2]: 36 nM
Emax [2]: > 90%
half-life [3]: 21 min

CCCN1CCOC(c2cccc(OC)c2)C1 (centres undefined)
EC50 [1]: > 10 µM
EC50 [2]: > 1000 nM

CCCN1CCOC(c2cccc(O)c2)C1 (centres undefined)
EC50 [1]: > 10 µM
EC50 [2]: 27 nM

CCCN1CCO[C@H](c2cc(O)cc(O)c2)C1
EC50 [1]: > 10 µM
EC50 [2]: 32 nM
Emax [2]: > 90%
clearance [4]: 188 mL/min/kg

CC(=O)NCCCCN1CCOC(c2cccc(O)c2)C1 (centres undefined)
EC50 [1]: > 10 µM
EC50 [2]: > 10000 nM

CCCN1CCO[C@@H](c2cccc(O)c2)C1
EC50 [1]: > 10 µM
EC50 [2]: > 5000 nM

CCCN1CCOC(c2ccc(CO)c(O)c2)C1 (centres undefined)
EC50 [2]: > 5900 nM
